Consider 26 compounds from ChEMBL document CHEMBL1130280, “2-(1-Naphthyloxy)ethylamines with enhanced affinity for human 5-HT1D beta (h5-HT1B) serotonin receptors” (J Med Chem, 1997).

Broadly, the Ki is a measure of affinity in units of concentration, obtained from inhibition or displacement.

Assay [1] addresses 5-hydroxytryptamine receptor 1B (Homo sapiens, UniProt P28222). Nature of the assay: Agonist activity to the human recombinant 5-hydroxytryptamine 1B receptor. Format: functional. The method, boiled down: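 CHO Pro 5 cells stably transfected with human recombinant 5-HT1Dβ receptors. Compound was added to the culture medium for 30 min at 37 °C. The reaction was stopped with cold ethanolic 5 mM EDTA (2:1 v/v), and extracted cAMP was quantified by enzyme immunoassay, with serotonin as the reference agonist.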

Assay [2] has as its target T1, 5-hydroxytryptamine receptor 1D (Homo sapiens, UniProt P28221). Nature of the assay: Compound was tested for its binding affinity against human recombinant 5-hydroxytryptamine 1D receptor alpha for comparison purpose.
Assay [3] addresses T1, 5-hydroxytryptamine receptor 1D. As to the kind of experiment: Compound was tested for its agonist activity against human 5-hydroxytryptamine 1D receptor alpha for comparison purpose. It counts as functional.
Assay [4] shares this target. Nature of the assay: Compound was tested for its agonist activity against human recombinant 5-hydroxytryptamine 1D receptor alpha for comparison purpose. It counts as functional.

Chain of 5-hydroxytryptamine receptor 1B (P28222 whole entry): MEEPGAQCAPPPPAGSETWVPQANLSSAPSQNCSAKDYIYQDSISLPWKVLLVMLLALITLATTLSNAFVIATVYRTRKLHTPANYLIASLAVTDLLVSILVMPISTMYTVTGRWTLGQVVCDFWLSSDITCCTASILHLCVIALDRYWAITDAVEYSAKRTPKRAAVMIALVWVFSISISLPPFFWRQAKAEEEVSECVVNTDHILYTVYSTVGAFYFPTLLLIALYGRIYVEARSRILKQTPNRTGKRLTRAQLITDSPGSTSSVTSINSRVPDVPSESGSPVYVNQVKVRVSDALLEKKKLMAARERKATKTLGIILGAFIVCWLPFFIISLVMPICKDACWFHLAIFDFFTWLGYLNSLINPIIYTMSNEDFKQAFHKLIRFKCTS
T1 sequence (P28221 whole entry): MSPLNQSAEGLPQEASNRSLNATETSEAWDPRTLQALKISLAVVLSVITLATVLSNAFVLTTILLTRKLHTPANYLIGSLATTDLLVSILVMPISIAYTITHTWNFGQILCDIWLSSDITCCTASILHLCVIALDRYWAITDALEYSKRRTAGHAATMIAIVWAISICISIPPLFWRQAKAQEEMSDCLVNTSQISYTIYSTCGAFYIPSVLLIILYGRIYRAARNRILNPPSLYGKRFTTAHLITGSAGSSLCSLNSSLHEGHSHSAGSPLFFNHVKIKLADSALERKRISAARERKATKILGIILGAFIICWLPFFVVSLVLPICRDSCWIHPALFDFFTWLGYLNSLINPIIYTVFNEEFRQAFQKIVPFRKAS

In the case of `CN(C)CCCOc1ccccc1`, the Ki in assay [1] was above 10000 nM. Still for that read-out and setting: the figure for `CCNCCOc1cccc2ccccc12` is 66 nM.

Regarding `CNCCOc1ccccc1`, the Ki in assay [1] came out at 5960 nM; in assay [2], 1800 nM. Turning to `CN(C)CCCCOc1cccc2ccccc12`, in assay [1], the Ki was found to be 470 nM. `CCCN(C)CCCOc1ccccc1C1CCCC1`: the Ki in assay [1] is 1200 nM; in assay [2], 143 nM.

`CN(C)CCCOc1cccc2ccccc12`: the Ki in assay [1] worked out at 255 nM.

For `CNCCCOc1ccccc1`, the Ki in assay [1] worked out at 3450 nM. For the compound `CCCNCCOc1cccc2ccccc12`, the Ki in assay [1] came out at 200 nM. Regarding `CCCCN(CC)CCOc1cccc2ccccc12`, the Ki amounted to 1230 nM in assay [1] and 112 nM in assay [2]. For `CNCCOc1cccc2ccccc12`, the Ki in assay [1] was 26 nM; in assay [3], 34 nM. For `CC(C)NCCOc1cccc2ccccc12`, the Ki in assay [1] amounted to 120 nM.

Take `CN(C)CCOc1cccc2ccccc12`: the Ki in assay [1] was 94 nM.

`CC(C)NCCOc1cccc2[nH]ccc12`: the Ki in assay [1] amounted to 1120 nM. For the compound `CC(C)NCCCOc1cccc2ccccc12`, the Ki in assay [1] worked out at 7660 nM.

As to `CN(C)CCCNc1ccccc1`, the Ki in assay [1] was above 10000 nM. In the case of `CC(C)NCCCOc1cccc2[nH]ccc12`, the Ki in assay [1] was above 10000 nM.

As for `CCCN(C)CCOc1ccccc1C1CCCC1`, the values for the Ki in assay [1] and in assay [2] were 425 nM and 82 nM, respectively. For the compound `CN(CCOc1cccc2ccccc12)Cc1ccccc1`, the Ki turned out to be 260 nM in assay [1] and 590 nM in assay [2]. `CCCN(C)CCOc1cccc2ccccc12`: the results for the Ki in assay [1] and in assay [2] were 750 nM and 103 nM, respectively. `CNCCOc1cccc(C)c1C`: the Ki in assay [1] is 316 nM. Regarding `CCCCN(CCCC)CCOc1cccc2ccccc12`, the Ki in assay [1] was 2680 nM. As for `OCCNCCOc1cccc2ccccc12`, the figures for the Ki in assay [1] and in assay [4] were 107 nM and 68 nM, respectively.

As to `NCCOc1cccc2ccccc12`, the Ki in assay [1] amounted to 100 nM.

On to `NCCCOc1cccc2ccccc12`, for which, in assay [1], the Ki was found to be 290 nM. As for `CC(C)NCC(O)COc1cccc2[nH]ccc12` (racemic) [PINDOLOL], the Ki in assay [1] is above 10000 nM. The same measure, in the same setting: the figure for `CC(C)NCC(O)COc1cccc2[nH]ccc12` (single isomer, unassigned; (-)) [PINDOLOL] is 2600 nM.
